Calls of active or inactive are those of the source. The rule behind the calls is not given here.
How the values were obtained:
[1] = target: T1, Histone deacetylase 1 (Homo sapiens, UniProt Q13547); assay: Inhibition of HDAC1 in human HL-60 cells assessed as increase in Ac-H3 level at 0.5 to 2 uM incubated for 24 hrs by Western blot analysis; assay type: cell-based; conditions: dose 0.5-2 µM
Summary of the method: (§1)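 Compound given to HL-60 cells for 24 h at the stated concentrations, then lysed. Acetyl-histone H3 and acetyl-α-tubulin levels were read by Western blot, with total H3, α-tubulin or β-actin as references.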

[2] = system: HL-60; assay: Induction of apoptosis in human HL-60 cells assessed as cleavage of caspase-8 at 0.5 to 2 uM after 24 hrs Western blot analysis; assay type: functional, cell-based; conditions: dose 0.5-2 µM
Summary of the method: (§2)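 HL-60 cells were treated for 24 h at the indicated concentrations, then analysed by Western blot. Blots were probed for cleavage of PARP and caspase-3, -8 and -9. Ac-H3, Ac-α-tubulin and β-actin were also detected, with β-actin as the loading reference.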

[3] = system: HL-60; assay: Induction of apoptosis in human HL-60 cells assessed as cleavage of caspase-3 at 0.5 to 2 uM after 24 hrs Western blot analysis; assay type: functional, cell-based; conditions: dose 0.5-2 µM; summary of the method: as §2
[4] = system: HL-60; assay: Induction of apoptosis in human HL-60 cells assessed as necrotic cells at 2 uM incubated for 24 hrs by propidium iodide and annexin-V FITC staining based FACS analysis (reference value: 0.3 %); assay type: functional
[5] = system: HL-60; assay: Induction of apoptosis in human HL-60 cells assessed as early apoptotic cells at 1 uM incubated for 24 hrs by propidium iodide and annexin-V FITC staining based FACS analysis (reference value: 2.8 %); assay type: functional
[6] = target: Histone deacetylase 3 (Homo sapiens) (UniProt O15379); assay: Inhibition of HDAC3 in human HL-60 cells assessed as increase in Ac-H3 level at 0.5 to 8 uM incubated for 24 hrs by Western blot analysis; assay type: cell-based; conditions: dose 0.5-8 µM; summary of the method: as §1
[7] = target: T1, Histone deacetylase 1; assay: Inhibition of HDAC1 in human HL-60 cells assessed as increase in Ac-H3 level at 0.5 to 8 uM incubated for 24 hrs by Western blot analysis; assay type: cell-based; conditions: dose 0.5-8 µM; summary of the method: as §1
[8] = system: HL-60; assay: Induction of apoptosis in human HL-60 cells assessed as cleavage of caspase-3 at 0.5 to 8 uM after 24 hrs Western blot analysis; assay type: functional, cell-based; conditions: dose 0.5-8 µM; summary of the method: as §2
[9] = system: HL-60; assay: Induction of apoptosis in human HL-60 cells assessed as cleavage of PARP at 0.5 to 8 uM after 24 hrs Western blot analysis; assay type: functional, cell-based; conditions: dose 0.5-8 µM; summary of the method: as §2
[10] = system: HL-60; assay: Induction of apoptosis in human HL60 cells assessed as necrotic cells at 4 uM incubated for 24 hrs by propidium iodide and annexin-V FITC staining based FACS analysis (reference value: 0.5 %); assay type: functional
[11] = system: HL-60; assay: Induction of apoptosis in human HL-60 cells assessed as late apoptotic cells at 4 uM incubated for 24 hrs by propidium iodide and annexin-V FITC staining based FACS analysis (reference value: 4.2 %); assay type: functional
[12] = system: HL-60; assay: Induction of apoptosis in human HL-60 cells assessed as early apoptotic cells at 4 uM incubated for 24 hrs by propidium iodide and annexin-V FITC staining based FACS analysis (reference value: 2.9 %); assay type: functional
[13] = system: HL-60; assay: Induction of apoptosis in human HL-60 cells assessed as necrotic cells at 2 uM incubated for 24 hrs by propidium iodide and annexin-V FITC staining based FACS analysis (reference value: 0.5 %); assay type: functional
[14] = system: HL-60; assay: Induction of apoptosis in human HL-60 cells assessed as early apoptotic cells at 2 uM incubated for 24 hrs by propidium iodide and annexin-V FITC staining based FACS analysis (reference value: 2.9 %); assay type: functional
[15] = system: HL-60; assay: Induction of apoptosis in human HL60 cells assessed as viable cells at 2 uM incubated for 24 hrs by propidium iodide and annexin-V FITC staining based FACS analysis (reference value: 92.05 %); assay type: functional; conditions: read-out: Activity
[16] = system: HL-60; assay: Induction of apoptosis in human HL-60 cells assessed as viable cells at 1 uM incubated for 24 hrs by propidium iodide and annexin-V FITC staining based FACS analysis (reference value: 92.5 %); assay type: functional; conditions: read-out: Activity
[17] = target: T2, Protein deacetylase HDAC6 (Homo sapiens) (UniProt Q9UBN7); assay: Inhibition of HDAC6 in human HL-60 cells assessed as increase in acetylated alpha tubulin level at 0.5 to 8 uM after 24 hrs by Western blot analysis; assay type: cell-based; conditions: dose 0.5-8 µM; summary of the method: as §1
T2 sequence (whole entry): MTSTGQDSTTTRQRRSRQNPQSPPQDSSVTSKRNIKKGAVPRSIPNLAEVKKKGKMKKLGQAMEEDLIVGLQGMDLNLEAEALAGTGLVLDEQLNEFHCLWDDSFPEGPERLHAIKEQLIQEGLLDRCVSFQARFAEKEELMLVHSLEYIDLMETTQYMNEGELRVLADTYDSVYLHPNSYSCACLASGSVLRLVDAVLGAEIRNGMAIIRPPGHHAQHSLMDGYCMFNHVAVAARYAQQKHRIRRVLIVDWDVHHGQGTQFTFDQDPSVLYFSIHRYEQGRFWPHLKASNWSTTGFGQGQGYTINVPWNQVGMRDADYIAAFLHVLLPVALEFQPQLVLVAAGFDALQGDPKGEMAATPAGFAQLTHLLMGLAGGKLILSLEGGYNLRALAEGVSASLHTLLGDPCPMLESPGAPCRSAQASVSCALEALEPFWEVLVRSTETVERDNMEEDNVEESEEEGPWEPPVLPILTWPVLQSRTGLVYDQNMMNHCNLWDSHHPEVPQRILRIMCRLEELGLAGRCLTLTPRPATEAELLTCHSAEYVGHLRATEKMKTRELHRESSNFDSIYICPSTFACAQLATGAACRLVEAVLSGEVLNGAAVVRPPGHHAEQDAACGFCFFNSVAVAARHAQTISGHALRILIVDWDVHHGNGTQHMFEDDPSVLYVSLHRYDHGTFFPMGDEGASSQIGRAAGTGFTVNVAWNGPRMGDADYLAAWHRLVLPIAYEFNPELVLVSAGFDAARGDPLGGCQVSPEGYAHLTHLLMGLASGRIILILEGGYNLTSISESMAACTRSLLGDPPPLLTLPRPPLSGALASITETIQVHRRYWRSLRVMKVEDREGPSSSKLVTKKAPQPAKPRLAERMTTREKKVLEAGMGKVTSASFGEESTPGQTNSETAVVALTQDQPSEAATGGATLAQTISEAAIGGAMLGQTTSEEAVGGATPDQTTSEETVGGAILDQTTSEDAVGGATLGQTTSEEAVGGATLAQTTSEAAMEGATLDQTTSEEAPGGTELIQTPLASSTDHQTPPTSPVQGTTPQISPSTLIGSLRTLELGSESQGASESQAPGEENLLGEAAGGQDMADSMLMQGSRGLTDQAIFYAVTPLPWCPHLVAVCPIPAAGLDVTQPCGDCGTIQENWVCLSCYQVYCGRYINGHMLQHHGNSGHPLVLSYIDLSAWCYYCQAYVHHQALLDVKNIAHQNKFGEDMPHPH

[18] = Antitumor activity against mouse LL/2 cells inoculated in C57BL/6J mouse assessed as tumor growth inhibition at 100 mg/kg, ip administered for 12 days; assay type: functional, Lewis lung carcinoma; set-up: scale not given: the % may be the effect or the level left; conditions: time 12 day
[19] = system: HL-60; assay: Induction of apoptosis in human HL-60 cells assessed as necrotic cells at 8 uM incubated for 24 hrs by propidium iodide and annexin-V FITC staining based FACS analysis (reference value: 0.5 %); assay type: functional

T1 sequence (Q13547 whole entry): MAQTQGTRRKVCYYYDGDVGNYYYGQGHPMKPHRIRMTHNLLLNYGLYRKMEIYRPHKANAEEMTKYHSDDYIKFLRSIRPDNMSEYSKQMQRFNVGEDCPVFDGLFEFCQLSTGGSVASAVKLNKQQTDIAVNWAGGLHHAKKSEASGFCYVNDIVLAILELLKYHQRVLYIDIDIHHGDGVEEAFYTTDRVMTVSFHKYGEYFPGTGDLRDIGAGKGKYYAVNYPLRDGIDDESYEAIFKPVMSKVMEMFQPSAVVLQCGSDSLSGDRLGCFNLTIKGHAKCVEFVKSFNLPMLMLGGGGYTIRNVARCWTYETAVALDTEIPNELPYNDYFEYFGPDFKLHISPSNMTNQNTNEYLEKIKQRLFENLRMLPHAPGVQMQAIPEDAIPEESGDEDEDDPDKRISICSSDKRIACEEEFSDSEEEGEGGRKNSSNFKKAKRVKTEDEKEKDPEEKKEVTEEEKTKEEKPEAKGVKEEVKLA
Sequence of Histone deacetylase 3 (Homo sapiens) (O15379 whole entry): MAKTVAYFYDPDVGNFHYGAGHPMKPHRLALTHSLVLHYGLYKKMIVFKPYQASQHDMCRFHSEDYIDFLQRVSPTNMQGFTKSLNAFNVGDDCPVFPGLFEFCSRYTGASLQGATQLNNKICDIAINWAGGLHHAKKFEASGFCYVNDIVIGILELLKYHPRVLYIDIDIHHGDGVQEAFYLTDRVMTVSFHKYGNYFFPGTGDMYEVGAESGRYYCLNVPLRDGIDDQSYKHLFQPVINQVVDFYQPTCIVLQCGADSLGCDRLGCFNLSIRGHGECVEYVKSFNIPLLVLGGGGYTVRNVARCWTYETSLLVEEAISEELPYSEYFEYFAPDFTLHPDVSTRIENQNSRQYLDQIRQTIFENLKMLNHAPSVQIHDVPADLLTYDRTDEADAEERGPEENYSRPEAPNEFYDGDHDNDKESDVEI

| inhibition [1] | inhibition [6] | inhibition [7] | inhibition [17] | Compound | Activity [2] | Activity [3] | Activity [4] | Activity [5] | Activity [8] | Activity [9] | Activity [10] | Activity [11] | Activity [12] | Activity [13] | Activity [14] | viability at 2 µM [15] | viability at 1 µM [16] | Activity [18] | Activity [19] |
| --- | --- | --- | --- | --- | --- | --- | --- | --- | --- | --- | --- | --- | --- | --- | --- | --- | --- | --- | --- |
| Active | – | – | – | O=C(CCNC(=O)/C(Cc1ccc(O)c(Br)c1)=N/O)NO | Active | Active | 0.8% | 7.1% | – | – | – | – | – | – | – | – | – | – | – |
| – | Active | Active | inactive | O=C(NCCSSCCNC(=O)/C(Cc1ccc(O)c(Br)c1)=N/O)/C(Cc1ccc(O)c(Br)c1)=N/O [PSAMMAPLIN A] | – | – | – | – | Active | Active | 3.7% | 26.7% | 3.4% | 3.9% | 4.1% | 67.1% | 88.8% | – | – |
| – | Active | Active | inactive | O=C(NCCS)/C(Cc1ccc(O)c(Br)c1)=N/O | – | – | – | – | Active | Active | 0.3% | 4.7% | 1.6% | 0.3% | 2.4% | 93.6% | – | 62% | 3.3% |
